PMC3632105 (Nucleic Acids Research, 2013)
“And” between values parts separate entries of the source, which are not always exact repeats. Equal values may be shown once.

Legend:
[1] = Sedimentation coefficient of the free proteins; format: physicochemical; settings: low salt buffer: 5 mM potassium phosphate, pH 7.4, 5 mM NaCl, 8% (w/v) glycerol, 0.5 mM DTT; 20°C, 50 000 rpm
Outline: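 Sedimentation velocity in double-sector cells, recording 280 nm absorbance versus radial position. Samples were full-length DnaG, DnaG-N (residues 1–433), DnaG-C (434–581) and E. coli SSB. Concentrations came from 280 nm extinction coefficients. Data were evaluated as c(s) distributions in SEDFIT.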

DnaG-C [2] = test: NMR titration; format: binding, Escherichia coli; settings: 300 µM 15N-DnaG-C titrated with SSB-Carb, 295 K, 600 MHz
Outline: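 15N-DnaG-C in 5 mM potassium phosphate pH 7.4, 5 mM NaCl, 2 mM DTT, 10% D2O. Peptide was added from a 30 mM DMSO stock to final 0, 0.1, 0.3, 0.6 and 1 mM. SOFAST-HMQC spectra used 16 scans. Shift = sqrt[Δδ(1H)² + (Δδ(15N)/10)²], comparing no peptide with 1 mM.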

DnaG-C [3] = test: Isothermal titration calorimetry of DnaG-C with SSB-Carb peptide; format: binding, Escherichia coli; settings: for binding (association) constant KA by ITC: model of n identical independent sites
SSB = settings: low salt conditions; cited from earlier work
[4] = 150 mM NaCl, 5 mM potassium phosphate, pH 7.4, 8% (w/v) glycerol, 25°C, SSB-Carb on DnaG-C

## DnaG: full-length E. coli DnaG primase
[1]
  sedimentation coefficient, free protein: 3.4 S

## EcoSSB: Escherichia coli single-stranded DNA-binding protein; concentrations given in tetramers
[1]
  sedimentation coefficient, free protein: 3.9 S

## WMDFDDDIPF [SSB-Carb]
DnaG-C [2]
  chemical shift change of W522 side chain of DnaG-C (in words): not only the chemical shifts of tryptophan 522 backbone change upon addition of SSB-Carb peptide but also those of the side chain
DnaG-C [2]; listed as peptide
  chemical shift change of W522 side chain of DnaG-C (in words): strong changes in chemical shift on peptide binding
DnaG-C [3]; 5 mM NaCl, 5 mM potassium phosphate, pH 7.4, 8% (w/v) glycerol, 25°C, 1.04 mM SSB-Carb titrated into 46 µM DnaG-C
  binding (association) constant KA by ITC: 240000 M⁻¹
DnaG-C [3]; 5 mM NaCl, 5 mM potassium phosphate, pH 7.4, 8% (w/v) glycerol, 25°C, SSB-Carb on DnaG-C
  binding enthalpy ΔH by ITC: -12.4 kcal/mol
DnaG-C [3]; 150 mM NaCl, 5 mM potassium phosphate, pH 7.4, 8% (w/v) glycerol, 25°C, 1.08 mM SSB-Carb titrated into 46 µM DnaG-C
  binding (association) constant KA by ITC: 74000 M⁻¹ and ~70000 M⁻¹
DnaG-C [3]; [4]
  binding enthalpy ΔH by ITC: -9.87 kcal/mol
  binding stoichiometry n by ITC: 0.89
DnaG-C [3]; from 5 to 150 mM NaCl, DnaG-C/SSB-Carb interaction, ITC
  change of affinity on increase of salt concentration: decreases the affinity only by a factor of about three

## χ: χ subunit of DNA polymerase III
SSB
  increase in SSB-binding affinity in presence of ssDNA: 20 fold

B1: DnaG-C: amino acid residues 434–581 of DnaG, C-terminal helicase-binding domain (protein, UniProt P0ABS5 434-581, looked up, fragment)
chain: AAESGVSRPVPQLKRTTMRILIGLLVQNPELATLVPPLENLDENKLPGLGLFRELVNTCLSQPGLTTGQLLEHYRGTNNAATLEKLSMWDDIADKNIAEQTFTDSLNHMFDSLLELRQEELIARERTHGLSNEERLELWTLNQELAKK
modifications: helicase-binding domain
[1]
  sedimentation coefficient, free protein: 1.4 S

B2: DnaG-N: amino acid residues 1–433 of DnaG (protein, UniProt P0ABS5 1-433, looked up, fragment)
chain: MAGRIPRVFINDLLARTDIVDLIDARVKLKKQGKNFHACCPFHNEKTPSFTVNGEKQFYHCFGCGAHGNAIDFLMNYDKLEFVETVEELAAMHNLEVPFEAGSGPSQIERHQRQTLYQLMDGLNTFYQQSLQQPVATSARQYLEKRGLSHEVIARFAIGFAPPGWDNVLKRFGGNPENRQSLIDAGMLVTNDQGRSYDRFRERVMFPIRDKRGRVIGFGGRVLGNDTPKYLNSPETDIFHKGRQLYGLYEAQQDNAEPNRLLVVEGYMDVVALAQYGINYAVASLGTSTTADHIQLLFRATNNVICCYDGDRAGRDAAWRALETALPYMTDGRQLRFMFLPDGEDPDTLVRKEGKEAFEARMEQAMPLSAFLFNSLMPQVDLSTPDGRARLSTLALPLISQVPGETLRIYLRQELGNKLGILDDSQLERLMPK
[1]
  sedimentation coefficient, free protein: 2.9 S
